# The source made the active and inactive calls.
# Key:
# [1] = system: NCI-H1975; test: Antiproliferative activity against human H1975 cells expressing EGFR L858R/T790M mutant assessed as cell growth inhibition measured after 72 hrs by MTT assay; type: functional, cell-based; settings: NCI-H1975, 72 h
# How it was run: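 MTT assay on H1975 cells grown in RPMI-1640 with 10% heat-inactivated FBS and 1% penicillin-streptomycin at 37 °C and 5% CO₂. Cells were seeded at 3000–8000 per well and left 24 h, then exposed to a concentration series for 72 h. MTT (5 mg/mL stock in PBS) was added for 4 h, supernatant removed and formazan dissolved in DMSO. IC50 was fitted by nonlinear regression (log inhibitor vs response).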
# [2] = system: HepG2; test: Antiproliferative activity against human HepG2 cells expressing VEGFR2 assessed as cell growth inhibition measured after 72 hrs by MTT assay; type: functional, cell-based; settings: HepG2, 72 h
# How it was run: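 Cells were seeded at 3000–8000/well and allowed 24 h, then exposed to serial compound concentrations for 72 h. MTT (5 mg/mL stock in PBS) was added for 4 h, supernatant removed and DMSO added. IC50, defined as 50% growth inhibition, was derived by nonlinear regression (log inhibitor vs response).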
# [3] = system: von Hippel-Lindau disease tumor suppressor/Epidermal growth factor receptor (Homo sapiens), P00533+P40337 [UNDEFINED MUTATION]; test: Protac activity at VHL/EGFR del19 mutant in human HCC827 cells assessed as induction of EGFR degradation at 33 nM incubated for 24 hrs measured following drug wash-out for 24 hrs by Western blot analysis; type: cell-based
# How it was run: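 HCC827 cells (RPMI-1640, 10% heat-inactivated FBS, 1% sodium pyruvate, 1% glutamine, 37 °C, 5% CO₂) treated at 33 nM for 24 h. Medium then replaced with compound-free medium, and protein harvested at the stated times. EGFR read by Western blot; n = 2.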
# [4] = system: HCC827; test: Induction of apoptosis in human HCC827 cells assessed as apoptotic cells at 100 nM measured after 48 hrs by AnnexinV-FITC/propidium iodide staining based flow cytometry analysis relative to control; type: functional
# How it was run: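 To measure apoptosis, cells were seeded at 0.5–1 × 10⁶ per well, grown 24 h, then treated for 48 h. Collected cells were stained with an Annexin V-FITC apoptosis detection kit following its instructions, and apoptosis rate was read by flow cytometry. n = 2.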
# [5] = system: von Hippel-Lindau disease tumor suppressor/Epidermal growth factor receptor (Homo sapiens), P00533+P40337 [UNDEFINED MUTATION]; test: Protac activity at VHL/EGFR del19 mutant in human HCC827 cells assessed as induction of EGFR degradation at 33 nM measured after 24 hrs by Western blot analysis; type: cell-based
# How it was run: (§1)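 HCC827 cells seeded at 0.5–1 × 10⁶ per well, grown 24 h, then treated at the stated concentrations for 24 h. EGFR^del19 level by Western blot with anti-EGFR antibody and β-actin loading control.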
# [6] = system: von Hippel-Lindau disease tumor suppressor/Epidermal growth factor receptor (Homo sapiens), P00533+P40337 [UNDEFINED MUTATION]; test: Protac activity at VHL/EGFR del19 mutant in human HCC827 cells assessed as induction of EGFR degradation at 333 nM measured after 24 hrs by Western blot analysis; type: cell-based; how it was run: as §1
# [7] = system: von Hippel-Lindau disease tumor suppressor/Epidermal growth factor receptor (Homo sapiens), P00533+P40337 [UNDEFINED MUTATION]; test: Protac activity at VHL/EGFR del19 mutant in human HCC827 cells assessed as induction of EGFR degradation at 33 nM by Western blot analysis; type: cell-based; settings: time 12-72 hrs, TDE = time-dependent effect
# How it was run: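 Time course in HCC827 cells at 33 nM, with protein harvested at each stated time point. EGFR^del19 detected by Western blot.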
# [8] = target: von Hippel-Lindau disease tumor suppressor/Epidermal growth factor receptor (Homo sapiens, UniProt P00533+P40337, T790M/L858R); test: Protac activity at VHL/EGFR L858R/T790M mutant in human H1975 cells assessed as induction of degradation of EGFR incubated for 48 hrs by Western blot analysis; type: cell-based; settings: nci-h1975
# How it was run: (§2)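 H1975 cells exposed to the stated concentrations for 48 h. EGFR by Western blot; n = 3. DC₅₀ by nonlinear regression, log(inhibitor) vs response.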
# [9] = system: von Hippel-Lindau disease tumor suppressor/Epidermal growth factor receptor (Homo sapiens), P00533+P40337 [L858R,T790M]; test: Protac activity at VHL/EGFR L858R/T790M mutant in human H1975 cells assessed as maximal induction of degradation of EGFR incubated for 48 hrs by Western blot analysis relative to control; type: cell-based; settings: NCI-H1975; how it was run: as §2
# [10] = target: von Hippel-Lindau disease tumor suppressor/Epidermal growth factor receptor (Homo sapiens, UniProt P00533+P40337); test: Protac activity at VHL/EGFR in human A431 cells assessed as induction of degradation of EGFR at 0.1 to 3.3 uM incubated for 48 hrs by Western blot analysis; type: cell-based; settings: A-431, dose 0.1-3.3 µM
# [11] = system: von Hippel-Lindau disease tumor suppressor/Epidermal growth factor receptor (Homo sapiens), P00533+P40337 [UNDEFINED MUTATION]; test: Protac activity at VHL/EGFR del19 mutant in human HCC827 cells assessed as induction of EGFR degradation by measuring reduction in EGFR phosphorylation at 3 nM incubated for 48 hrs by Western blot analysis; type: cell-based
# How it was run: (§3)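 HCC827 or H1975 cells treated at the stated concentrations for 48 h. Lysates probed by Western blot for EGFR, P-EGFR, Akt and P-Akt (each 1:1000); n = 2.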
# [12] = system: von Hippel-Lindau disease tumor suppressor/Epidermal growth factor receptor (Homo sapiens), P00533+P40337 [L858R,T790M]; test: Protac activity at VHL/EGFR L858R/T790M mutant in human H1975 cells assessed as induction of degradation of EGFR by measuring reduction in EGFR phosphorylation at 100 nM incubated for 48 hrs by Western blot analysis; type: cell-based; settings: NCI-H1975; how it was run: as §3
# [13] = system: von Hippel-Lindau disease tumor suppressor/Epidermal growth factor receptor (Homo sapiens), P00533+P40337 [L858R,T790M]; test: Protac activity at VHL/EGFR L858R/T790M mutant in human H1975 cells assessed as induction of degradation of EGFR by measuring reduction in Akt phosphorylation at 100 nM incubated for 48 hrs by Western blot analysis; type: cell-based; settings: NCI-H1975; how it was run: as §3
# [14] = system: HCC827; test: Effect on Akt protein expression in human HCC827 cells at 0.003 to 0.33 uM incubated for 48 hrs by Western blot analysis; type: functional, cell-based; settings: dose 0.003-0.33 µM
# [15] = system: von Hippel-Lindau disease tumor suppressor/Epidermal growth factor receptor (Homo sapiens), P00533+P40337 [UNDEFINED MUTATION]; test: Protac activity at VHL/EGFR del19 mutant in human HCC827 cells assessed as induction of EGFR degradation at 0.033 uM pretreated with ubiquitination inhibitor, MLN4924 for 2 hrs followed by incubation with compound for 24 hrs by Western blot analysis; type: cell-based
# [16] = system: von Hippel-Lindau disease tumor suppressor/Epidermal growth factor receptor (Homo sapiens), P00533+P40337 [UNDEFINED MUTATION]; test: Protac activity at VHL/EGFR del19 mutant in human HCC827 cells assessed as induction of EGFR degradation at 0.033 uM pretreated with VHL ligand, VHL-Ac for 2 hrs followed by incubation with compound for 24 hrs by Western blot analysis; type: cell-based
# [17] = system: von Hippel-Lindau disease tumor suppressor/Epidermal growth factor receptor (Homo sapiens), P00533+P40337 [UNDEFINED MUTATION]; test: Protac activity at VHL/EGFR del19 mutant in human HCC827 cells assessed as induction of EGFR degradation at 0.033 uM pretreated with proteasome inhibitor, MG132 for 2 hrs followed by incubation with compound for 24 hrs by Western blot analysis; type: cell-based
# [18] = system: von Hippel-Lindau disease tumor suppressor/Epidermal growth factor receptor (Homo sapiens), P00533+P40337 [UNDEFINED MUTATION]; test: Protac activity at VHL/EGFR del19 mutant in human HCC827 cells assessed as induction of EGFR degradation at 0.1 to 0.3 nM precultured in medium without FBS followed by incubation with compound for 16 hrs by Western blot analysis; type: cell-based; settings: dose 0.1-0.3 nM
# How it was run: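 HCC827 or H1975 cells precultured 8 h in medium with or without FBS, then treated at the stated concentrations for 16 h. EGFR protein by Western blot; n = 3.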
smiles,measurement,setting,value
Cc1ncsc1-c1ccc(CNC(=O)[C@@H]2C[C@@H](O)CN2C(=O)[C@@H](NC(=O)CCCCCCN2CCN(c3ccc(Nc4ncc5nc(Nc6ccccc6)n(C6CCCC6)c5n4)cc3)CC2)C(C)(C)C)cc1,IC50,[1],0.203 µM
same,IC50,[2],> 5 µM
same,Activity,[3],Active
same,Activity,[4],44.8%
same,Activity,[5],Active
same,Activity,[6],inactive
same,Activity,[7],Tde
same,DC50,[8],0.126 µM
same,Emax,[9],90.3%
same,Activity,[10],inactive
same,Activity,[11],Active
same,Activity,[12],Active
same,Activity,[13],Active
same,Activity,[14],inactive
same,Activity,[15],inactive
same,Activity,[16],inactive
same,Activity,[17],Active
same,Activity,[18],Active

# — ChEMBL document CHEMBL4706553, “Discovery of potent small molecule PROTACs targeting mutant EGFR” (Eur J Med Chem, 2020)
